Bioassay records as filed in PubChem BioAssay.
RanGTP-Imp inh – inhibitors of RanGTP-importin-beta interaction, primary screen, biochemical, FRET, CFP-Ran, YFP-importin-beta, homogeneous; actives 1.1% (n = 300,000); AID 2216; inhibition, % (concentration not given with the values); cell-free CFP-Ran/YFP-importin-beta FRET ratio;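 active means more than half of the replicate wells show a fall in the fluorescence ratio signal beyond about 16%, limit read from the data, passing the limit was not always enough; inconclusive means exactly half of the replicate wells pass the set limit; inactive means fewer than half of replicates pass the limit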;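 further: 0% = DMSO wells and 100% = Ran loaded with GDP instead of GTP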
Platelet DG rel – modulates dense granule release in human platelets | actives 0.22% (n = 300,000) | AID 1663 | human platelet-rich plasma, SFLLRN dense granule ATP release, luminescence | inhibition, %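 (compounds screened at 7.5 µM in platelet-rich plasma)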;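 active means mean replicate score, as percent of positive control, at or above 50; inconclusive means mean below 50 but at least one replicate at or above 50; inactive means mean and every replicate below 50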
Rce1 inhib – blocks yeast Ras-converting enzyme. AID 2563. Q03530. actives 0.27% (n = 290,000). calls only. yeast membranes, quenched prenylated peptide cleavage fluorescence;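 active means fall in fluorescence gain of 50% or more versus controls, with final raw signal at or below 3038400; inconclusive means same 50% fall but final raw signal above 3038400; inactive means fall in fluorescence gain under 50%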;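 further: plate controls were neutral control wells for no effect and wells lacking membranes for full effect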
Runt-CBFb FRET – Runt domain-CBFb interaction inhibition | Q01196+Q13951 | actives 0.46% (n = 220,000) | Cerulean-Runt/Venus-CBFb FRET ratio 530/480, 1 h | inhibition, % at 20 µM | AID 1496;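 active means inhibition over about 50% at 20 µM in the single-dose screen, limit read from the data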;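 further: 0% = DMSO wells and 100% = excess unlabeled CBFb competitor control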
Target sequence (Q01196 whole entry, looked up, the tested form may be a part): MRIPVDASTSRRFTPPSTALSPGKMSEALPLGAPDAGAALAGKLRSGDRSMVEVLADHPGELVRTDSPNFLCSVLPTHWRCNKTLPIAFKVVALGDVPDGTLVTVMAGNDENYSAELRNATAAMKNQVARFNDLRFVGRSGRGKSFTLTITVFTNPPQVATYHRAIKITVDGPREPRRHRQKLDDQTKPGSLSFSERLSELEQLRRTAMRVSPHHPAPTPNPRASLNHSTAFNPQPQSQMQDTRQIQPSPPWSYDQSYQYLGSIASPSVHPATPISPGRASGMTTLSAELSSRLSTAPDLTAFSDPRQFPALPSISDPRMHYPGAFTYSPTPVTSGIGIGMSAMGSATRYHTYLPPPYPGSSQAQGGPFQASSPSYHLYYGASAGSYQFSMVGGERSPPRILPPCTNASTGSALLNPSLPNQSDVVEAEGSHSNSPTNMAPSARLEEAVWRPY
Target sequence (Q13951 whole entry, looked up, the tested form may be a part): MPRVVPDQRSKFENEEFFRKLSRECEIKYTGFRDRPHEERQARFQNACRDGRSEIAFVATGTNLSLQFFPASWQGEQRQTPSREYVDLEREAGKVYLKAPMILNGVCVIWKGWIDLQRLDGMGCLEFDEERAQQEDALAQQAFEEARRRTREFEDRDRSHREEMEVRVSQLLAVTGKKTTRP
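Assay system: Cerulean-Runt domain fusion protein, energy donor; Signal: fluorescence energy transfer, 422 nm excitation, 530/480 nm emission; Timing: 1 h compound exposure, room temperature; Control set: unlabeled CBFb; Medium: Tris buffer pH 7.5 with salts and BSA; Compound: single test concentration of 20 µM, 1% DMSO final; Probe or stimulus: Venus-CBFb 100 nM.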
Runt-SMMHC FRET – Runt domain-CBFb-SMMHC interaction inhibition | inhibition, % at 20 µM | Cerulean-Runt/Venus-CBFb-SMMHC FRET ratio 530/480, 1 h | AID 1434 | actives 0.74% (n = 220,000);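 active means mean inhibition across duplicate retests at 20 µM reaching about 50%, limit read from the data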;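 further: 0% = DMSO wells and 100% = wells with excess untagged CBFb-SMMHC; inhibitors lower the FRET ratio by blocking Runt binding to CBFb-SMMHC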
Starred values were filed as active, the others as inactive. A selection: hits, their analogues and other compounds. The true share with any hit is near 1.8%.

Screening COc1ccccc1NC(=O)CN(c1ccc(C23CC4CC(CC(C4)C2)C3)cc1)S(C)(=O)=O returned RanGTP-Imp inh -0.8, Platelet DG rel -1.7, Rce1 inhib active, Runt-CBFb FRET 1.0 and Runt-SMMHC FRET 0.7.
`Cc1nc(NC(=O)c2ccccc2)sc1C1(C)CC(c2c(Cl)cccc2Cl)=NO1` (stereo not given) gave RanGTP-Imp inh -3.1, Platelet DG rel 3.6, Rce1 inhib inactive, Runt-CBFb FRET 2.2 and Runt-SMMHC FRET 1.5.
`COC(=O)c1ccc(C2C(C#N)=C(N)Oc3cc(N)ccc32)cc1` (stereo not given) gave RanGTP-Imp inh -8.8, Platelet DG rel 5.8 and Rce1 inhib inactive.
Screening CN(Cc1ccccc1F)Cc1cc(=O)oc2cc(O)c(Cl)cc12 returned RanGTP-Imp inh 66.9*, Platelet DG rel -3.9 and Rce1 inhib inactive.
For O=S(=O)(O)c1cccnc1SCc1ccccc1 the results were RanGTP-Imp inh -1.4, Platelet DG rel -3.9 and Rce1 inhib inactive.
Screening CC1CCN(Cc2cc(=O)oc3cc(O)c(Cl)cc23)CC1 returned RanGTP-Imp inh 117.9*, Platelet DG rel 1.4 and Rce1 inhib inactive.
`CN(CC(=O)Nc1ccccc1Cl)C(=O)Cn1nnc(-c2ccc(F)cc2)n1` gave RanGTP-Imp inh -1.1, Platelet DG rel -5.2 and Rce1 inhib inactive.
Cc1nn(C(=O)c2ccco2)c(C)c1Sc1ccccc1 was read as RanGTP-Imp inh 5.6, Platelet DG rel -0.8, Rce1 inhib inactive, Runt-CBFb FRET 52.9* and Runt-SMMHC FRET -2.0.
`Nc1nonc1-n1nnc(C(=O)N/N=C/c2cccc(Cl)c2)c1CSc1ccccc1` gave RanGTP-Imp inh -1.1, Platelet DG rel 7.7, Runt-CBFb FRET 0.4 and Runt-SMMHC FRET 0.7.
`COCOc1ccc(-c2oc3c(C/C=C(\C)CCC=C(C)C)ccc(O)c3c(=O)c2OCOC)c(OCOC)c1` gave RanGTP-Imp inh 5.8, Platelet DG rel 0.7 and Rce1 inhib inactive.
`Cc1ccc(-n2c(N)c(C#N)c(-c3ccc(Cl)cc3)c(C#N)c2=O)cc1` gave RanGTP-Imp inh 1.1, Platelet DG rel 74.6*, Rce1 inhib inactive, Runt-CBFb FRET -1.7 and Runt-SMMHC FRET 0.7.
`CN1CCc2c(sc3nc(NCCO)n(-c4cccc(Cl)c4)c(=O)c23)C1` gave RanGTP-Imp inh 92.2*, Platelet DG rel 9.2 and Rce1 inhib inactive.
For CCN(CC)c1ccc(CNc2ccc3c(c2)ncn3C(C)(C)C)cc1 the results were RanGTP-Imp inh -3.1, Platelet DG rel 2.0 and Rce1 inhib inactive.
CCCCCc1ccc(OCCOCCn2c[n+](C)c3ccccc32)c(CCCCC)c1 was read as RanGTP-Imp inh 3.8, Platelet DG rel -2.8, Rce1 inhib active, Runt-CBFb FRET -2.1 and Runt-SMMHC FRET -4.7.
For CC1(C)Cc2c(sc3ncn4c(=S)[nH]nc4c23)CO1 the results were RanGTP-Imp inh 2.3, Platelet DG rel 15.6, Rce1 inhib inactive, Runt-CBFb FRET 46.1 and Runt-SMMHC FRET 59.5*.
For CN(C)/C=C1/Sc2ccccc2C1=O the results were RanGTP-Imp inh 18.5*, Platelet DG rel 5.3, Rce1 inhib inactive, Runt-CBFb FRET 27.7 and Runt-SMMHC FRET 61.6.
For CNc1sc(C(=O)c2cccs2)c(N)c1-c1nc2ccccc2s1 the results were RanGTP-Imp inh -0.7, Platelet DG rel 6.7, Rce1 inhib inactive, Runt-CBFb FRET 7.5 and Runt-SMMHC FRET 76.1*.
Screening COC(=O)C1=COC(C)C2CN3CCc4c([nH]c5cc(OC)c(OC)cc45)C3CC12 (stereo not given) returned RanGTP-Imp inh 5.0, Platelet DG rel -0.2, Rce1 inhib inactive, Runt-CBFb FRET -16.4 and Runt-SMMHC FRET -42.6.
For C/C(=N/N=C/c1ccc(N(C)C)cc1)c1ccccc1 the results were RanGTP-Imp inh -2.9, Platelet DG rel 56.2*, Rce1 inhib inactive, Runt-CBFb FRET -13.3 and Runt-SMMHC FRET -54.6.
CC(OC(=O)C1=COCCO1)C(=O)Nc1ccc(Cl)cn1 (stereo not given) was read as RanGTP-Imp inh -0.8, Platelet DG rel 25.4 and Rce1 inhib inactive.
C1CNCCOCCNCCN1 was read as RanGTP-Imp inh 2.7, Platelet DG rel -1.9, Rce1 inhib inactive, Runt-CBFb FRET -2.4 and Runt-SMMHC FRET 1.5.
Screening Cc1ccsc1C(C(=O)NCc1ccccc1)N(C(=O)c1csnn1)c1ccccc1 (stereo not given) returned RanGTP-Imp inh -0.7, Platelet DG rel -0.1 and Rce1 inhib inactive.
For Nc1cccc2c1C(=O)N(CCOc1ccc(F)cc1)C2=O the results were RanGTP-Imp inh 26.3*, Platelet DG rel 8.1 and Rce1 inhib inactive.
For CC(=O)Nc1ccc(N2CCc3c(C)c(C#N)c4nc5ccccc5n4c32)cc1 the results were RanGTP-Imp inh 110.5*, Platelet DG rel 7.6, Rce1 inhib inactive, Runt-CBFb FRET 4.2 and Runt-SMMHC FRET 80.6*.
c1ccc(C(c2c[nH]c3ccccc23)c2c[nH]c3ccccc23)nc1 was read as RanGTP-Imp inh 52.4*, Platelet DG rel -3.3, Rce1 inhib inactive, Runt-CBFb FRET 0.5 and Runt-SMMHC FRET 2.9.
For O=C1CCCC(=O)N1c1ccc(N2CCOCC2)c([N+](=O)[O-])c1 the results were RanGTP-Imp inh -4.3, Platelet DG rel 6.7, Rce1 inhib inactive, Runt-CBFb FRET 0.3 and Runt-SMMHC FRET 0.8.
CCO[C@@H]1OC(C(=O)O)=C[C@H](c2ccc(C(F)(F)F)cc2)[C@H]1CCCO was read as RanGTP-Imp inh 1.6, Platelet DG rel -0.2, Rce1 inhib inactive, Runt-CBFb FRET 0.1 and Runt-SMMHC FRET -8.2.
For COc1ccc2c(c1)cc(C(=O)N[C@@H](CCSC)C(=O)N1CCC(C(=O)O)CC1)n2C the results were RanGTP-Imp inh -2.3, Platelet DG rel 3.3 and Rce1 inhib active.
Screening CC(CN1CCCCC1)OC(=O)COc1ccc(Br)cc1 (stereo not given) returned RanGTP-Imp inh -3.3, Platelet DG rel -0.7 and Rce1 inhib inactive.
CCCn1c(C)cc(C(=O)COC(=O)c2nccnc2N)c1C was read as RanGTP-Imp inh 25.5*, Platelet DG rel 1.9, Rce1 inhib inactive, Runt-CBFb FRET 10.8 and Runt-SMMHC FRET 6.9.
Screening O=C(Nc1ccc2c(c1)CCC2)c1ccccc1Br returned RanGTP-Imp inh 0.8, Platelet DG rel 1.1, Rce1 inhib active, Runt-CBFb FRET -1.6 and Runt-SMMHC FRET -2.8.
`Cc1cc(C)c(C#N)c(N2CCCC2)n1` gave RanGTP-Imp inh -2.6, Platelet DG rel -5.2, Rce1 inhib inactive, Runt-CBFb FRET -0.4 and Runt-SMMHC FRET 0.0.
For CN(C)CCN(C(=O)c1ccc2ccccc2c1)c1nc2cc3c(cc2s1)OCCO3 the results were RanGTP-Imp inh -3.7, Platelet DG rel -3.7 and Rce1 inhib inactive.
